Source: ChEMBL document CHEMBL1123672, “Structure-activity relationships of sparsomycin and its analogues. Inhibition of peptide bond formation in cell-free systems and of L1210 and bacterial cell growth” (J Med Chem, 1987)

How the values were obtained:
Escherichia coli [1] = assay: Ability to inhibit the peptide bond formation by puromycin reaction in Escherichia coli was determined; type: functional; conditions: read-out: ED50 (the source's name)
Escherichia coli [2] = assay: Ability to inhibit the phenylalanine synthesis in Escherichia coli was determined; type: functional; conditions: read-out: ED50 (the source's name)
Procedure, shortened: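 Poly(U)-directed [³H]Phe polymerization with E. coli MRE600 ribosomes ([…]) and S-100. The reaction was started with 30 μM [³H]Phe and run 30 min at 37 °C. TCA-insoluble counts were taken on glass-fiber filters. Averages of three experiments.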

Escherichia coli [3] = assay: Ability to inhibit the peptide bond formation by fragment reaction in Escherichia coli was determined; type: functional; conditions: read-out: ED50 (the source's name)
Procedure, shortened: (§1)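 Fragment reaction: ribosomes (1 mg/mL, from E. coli MRE600 or S. cerevisiae Y166) in 150 μL of 33 mM Tris-HCl pH 7.4, 270 mM KCl, 13 mM Mg acetate, with 2 mM puromycin, 1 pmol N-acetyl-[³H]Leu-ACCAC(U) donor (ribonuclease T1 fragment of N-acetyl-[³H]Leu-tRNA), 33% methanol and test drug; no mRNA or small subunit. Values are averages of three experiments.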

L1210 = assay: Ability to inhibit the colony formation of leukemia L1210 cells in agar medium (0.3%) was determined; type: functional; conditions: Mus musculus, read-out: ID50 (the source's name)
Saccharomyces cerevisiae [4] = assay: Ability to inhibit the peptide bond formation by fragment reaction in Saccharomyces cerevisiae was determined; type: functional; conditions: read-out: ED50 (the source's name); procedure, shortened: as §1
Saccharomyces cerevisiae [5] = assay: Ability to inhibit the phenylalanine synthesis in Saccharomyces cerevisiae was determined; type: functional; conditions: read-out: ED50 (the source's name)
Procedure, shortened: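 Yeast (S. cerevisiae Y166) ribosomes and S-100 in the same poly(U)/[³H]Phe mix as the E. coli assay, with 20 mM creatine phosphate and 50 μg/mL creatine phosphokinase as the energy system. Incubation was 30 min at 30 °C. Cold 10% TCA precipitate was filter-counted. Averages of three experiments.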

[6] = Ability to inhibit the bacterial growth of Escherichia coli (MRE600) by 50% was determined.; type: functional; set-up: reference not given here
[7] = (§2) Effect of 2-propanol on inhibition of the fragment reaction in the presence of 10 uM of compound was determined
Procedure, shortened: (§3)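 Solvent comparison: the fragment reaction (ribosomes with puromycin acceptor and N-acetyl-[³H]Leu-ACCAC(U) donor, in Tris-HCl pH 7.4/KCl/Mg acetate buffer) was run with methanol, ethanol, 2-propanol or butanol as the required organic solvent. Read-out is percent inhibition at the fixed drug level given in each line; series A and B are separate experiments.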

[8] = (§4) Effect of butanol on inhibition of the fragment reaction in the presence of 10 uM of compound was determined; procedure, shortened: as §3
[9] = (§5) Effect of ethanol on inhibition of the fragment reaction in the presence of 10 uM of compound was determined; procedure, shortened: as §3
[10] = (§6) Effect of methanol on inhibition of the fragment reaction in the presence of 10 uM of compound was determined; procedure, shortened: as §3
[11] = system: Saccharolobus solfataricus; assay: Ability to inhibit the phenylalanine synthesis in Sulfolobus solfataricus was determined; type: functional; conditions: read-out: ED50 (the source's name)
[12] = Effect of ethanol on inhibition of the fragment reaction in the presence of 200 uM of compound was determined
[13] = Effect of methanol on inhibition of the fragment reaction in the presence of 200 uM of compound was determined
[14] = Effect of 2-propanol on inhibition of the fragment reaction in the presence of 200 uM of compound was determined
[15] = as §4; type: functional; conditions: in the assay text read “100 uM” for “10 uM”; procedure, shortened: as §3
[16] = as §2; type: functional; conditions: in the assay text read “100 uM” for “10 uM”; procedure, shortened: as §3
[17] = as §5; type: functional; conditions: in the assay text read “100 uM” for “10 uM”; procedure, shortened: as §3
[18] = as §6; type: functional; conditions: in the assay text read “100 uM” for “10 uM”; procedure, shortened: as §3
[19] = Effect of 2-propanol on inhibition of the fragment reaction in the presence of 10 uM of compound was determined from Expt-A; procedure, shortened: as §3
[20] = Effect of 2-propanol on inhibition of the fragment reaction in the presence of 20 uM of compound was determined from Expt-B; procedure, shortened: as §3
[21] = Effect of butanol on inhibition of the fragment reaction in the presence of 10 uM of compound was determined from Expt-A; procedure, shortened: as §3
[22] = Effect of ethanol on inhibition of the fragment reaction in the presence of 10 uM of compound was determined from Expt-A; procedure, shortened: as §3
[23] = Effect of ethanol on inhibition of the fragment reaction in the presence of 20 uM of compound was determined from Expt-B; procedure, shortened: as §3
[24] = Effect of methanol on inhibition of the fragment reaction in the presence of 10 uM of compound was determined from Expt-A; procedure, shortened: as §3
[25] = Effect of methanol on inhibition of the fragment reaction in the presence of 20 uM of compound was determined from Expt-B; procedure, shortened: as §3
[26] = Ability to inhibit the growth of Escherichia coli (MRE600) by 50% was determined. Activity represent the ratio of ED50 of sparsomycin to the ED50 of the compound; type: functional
Procedure, shortened: (§7)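 Liquid culture: E. coli MRE600 was grown in LB plus 0.2% glucose to A560 0.1, then 1-mL aliquots were incubated with drug 4 h at 37 °C. Growth was stopped with 0.1% sodium azide and A550 read; drug-free medium counts as 100%. ED50 (μM) is the dose giving 50% growth; the value reported is sparsomycin ED50/analogue ED50.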

[27] = Ability to inhibit the bacterial growth of Escherichia coli (MRE600) by 50% was determined Activity represent the ratio of ED50 of sparsomycin to the ED50 of the compound; type: functional; procedure, shortened: as §7

Structure (SMILES)	EC50 (Escherichia coli [1]) [µM]	EC50 (Escherichia coli [2]) [µM]	EC50 (Escherichia coli [3]) [µM]	IC50 (L1210) [µM]	EC50 (Saccharomyces cerevisiae [4]) [µM]	EC50 (Saccharomyces cerevisiae [5]) [µM]	EC50 [11] [µM]	Ratio [6]	other results
CSC[S@@+]([O-])C[C@@H](CO)NC(=O)/C=C/c1c(C)[nH]c(=O)[nH]c1=O (racemic)	100	2000	1000	300	1000	2000		0.01	
Cc1nc(O)nc(O)c1/C=C/C(=O)NC(CO)C[S+]([O-])CSCc1ccccc1 (stereo not drawn)	0.13	0.6	7.6	0.11	2.6	0.6	60	1	Inhibition [7]: 20%; Inhibition [8]: 54%; Inhibition [9]: 29%; Inhibition [10]: 25%
CSC[S+]([O-])CC(CO)NC(=O)/C=C\c1cnc(O)nc1O (stereo not drawn)								0.47	
CCCCCCCCSC[S+]([O-])CC(CO)NC(=O)/C=C/c1c(C)nc(O)nc1O (stereo not drawn)	0.25	1.6	60	0.1	300	1.3		2.5	Inhibition [12]: 30%; Inhibition [13]: 42%; Inhibition [14]: 6%
CCCCCCCCCC[S+]([O-])CC(CO)NC(=O)/C=C/c1c(C)nc(O)nc1O (stereo not drawn)	0.08	1.8	5000	0.14	700	0.2	30	3.6	inhibition [15]: 15%; inhibition [16]: 12%; inhibition [17]: 35%; inhibition [18]: 44%
CSCSC[C@@H](CO)NC(=O)/C=C/c1c(C)nc(O)nc1O	1000	2000	1000	300	550	2000		0.01	
CSC[S@+]([O-])C[C@H](CO)NC(=O)/C=C/c1c(C)[nH]c(=O)[nH]c1=O	0.1	8.5	3.2	0.4	2.8	5.2	900	1	Inhibition [19]: 64%; Inhibition [20]: 76%; Inhibition [21]: 86%; Inhibition [22]: 91%; Inhibition [23]: 92%; Inhibition [24]: 57%; Inhibition [25]: 64%
CSCSC[C@H](CO)NC(=O)/C=C/c1c(C)nc(O)nc1O	7	2000	550	12.8	150	2000			Ratio [26]: 1.8
CSC[S@@+]([O-])C[C@H](CO)NC(=O)/C=C/c1c(C)[nH]c(=O)[nH]c1=O	13	2000	700	5.8	65	2000		0.92	

More lines, main results first:

EC50 (Escherichia coli [1]) [µM]	EC50 (Escherichia coli [2]) [µM]	EC50 (Escherichia coli [3]) [µM]	IC50 (L1210) [µM]	EC50 (Saccharomyces cerevisiae [4]) [µM]	EC50 (Saccharomyces cerevisiae [5]) [µM]	EC50 [11] [µM]	Structure (SMILES)	Ratio [6]	other results
50	600	30	12.7	50	1000		CSC[S+]([O-])CC(CO)NC(=O)/C=C/c1cnc(O)nc1O (stereo not drawn)	0.27	
5000	2000	5000	30	5000	2500	5000	Cc1nc(O)nc(O)c1/C=C/C(=O)N[C@@H](CO)C[S@+]([O-])CCl	0.01	
0.65	450	7.6	0.29	17	220	5000	Cc1nc(O)nc(O)c1/C=C/C(=O)N[C@@H](CO)C[S@@+]([O-])CCl	0.55	
40	2000	1000	300	650	2000		CSC[S@+]([O-])C[C@@H](CO)NC(=O)/C=C/c1c(C)nc(O)nc1O	0.32	
0.23	140	4.5	0.75	6.2	42	1000	CCC[S+]([O-])CC(CO)NC(=O)/C=C/c1c(C)nc(O)nc1O (stereo not drawn)	0.3	
160	2000	750	180	350	2000		Cc1nc(O)nc(O)c1/C=C/C(=O)NC(CO)CSC[S+](C)[O-] (stereo not drawn)		Ratio [27]: 0.4
